For series [1], the target named is T1, Diacylglycerol O-acyltransferase 1 (Mus musculus, UniProt Q9Z2A7).
T1 sequence (Q9Z2A7 whole entry): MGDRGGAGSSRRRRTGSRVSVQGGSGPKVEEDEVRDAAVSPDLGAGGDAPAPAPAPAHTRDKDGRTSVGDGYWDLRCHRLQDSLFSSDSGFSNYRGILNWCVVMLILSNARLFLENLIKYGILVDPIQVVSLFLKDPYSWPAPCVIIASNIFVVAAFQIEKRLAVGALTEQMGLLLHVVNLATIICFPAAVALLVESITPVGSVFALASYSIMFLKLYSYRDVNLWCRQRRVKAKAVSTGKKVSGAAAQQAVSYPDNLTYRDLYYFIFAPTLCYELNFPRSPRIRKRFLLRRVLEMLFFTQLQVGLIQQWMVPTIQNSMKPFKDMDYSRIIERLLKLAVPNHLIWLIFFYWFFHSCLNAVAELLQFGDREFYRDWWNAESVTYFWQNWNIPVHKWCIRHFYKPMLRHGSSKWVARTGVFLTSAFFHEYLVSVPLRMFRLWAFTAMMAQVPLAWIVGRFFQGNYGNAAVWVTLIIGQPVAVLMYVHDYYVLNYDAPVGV
The series can be described thus: Inhibition of DGTA1 in mouse C2C12 cells assessed as inhibition of triglyceride formation after 2 hrs by LC/MS/MS analysis. The class given is cell-based. In a few lines: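 C2C12 cells were seeded in DMEM with 5 mM glucose and 10% FBS for 18 h at 37 °C. Medium was then replaced with DMEM, 5 mM glucose and 250 µM oleate-BSA plus inhibitor (0.5% DMSO final) for 2 h at 37 °C. Cells were extracted with butanol containing tripalmitolein internal standard and triglyceride was read by LC-MS/MS. An 11-point, 3-fold dose response was run in quadruplicate.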

Series [2] can be described thus: Permeability across apical to basolateral side in human Caco2 cells. The class given is ADME, cell-based. Conditions: Caco-2, read-out: permeability. Put shortly: (§1)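 Caco-2 monolayer permeability was measured in the A-B and B-A directions, and the efflux ratio was taken as B-A/A-B.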
The nature of series [3]: Permeability across basolateral to apical side in human Caco2 cells. The class given is ADME, cell-based. Particulars: Caco-2, read-out: permeability. Put shortly: as §1
In general terms: Caco-2 monolayers are a common model of the intestinal barrier.

The subject of series [4] is Salmonella typhimurium. Briefly: Genotoxicity in histidine depleted Salmonella typhimurium TA98 assessed as increase in reverting mutations up to 1000 ug in presence of S9 metabolic activation by Ames test. The class given is toxicity. Conditions: salmonella enterica subsp. enterica serovar typhimurium.
Series [5] has as its system Salmonella typhimurium. Briefly: Genotoxicity in histidine depleted Salmonella typhimurium TA100 assessed as increase in reverting mutations up to 1000 ug in presence of S9 metabolic activation by Ames test. The class given is toxicity. Conditions: salmonella enterica subsp. enterica serovar typhimurium.
For series [6], the system named is Salmonella typhimurium. Briefly: Genotoxicity in histidine depleted Salmonella typhimurium TA100 assessed as increase in reverting mutations up to 1000 ug in absence of S9 metabolic activation by Ames test. The class given is toxicity. Conditions: salmonella enterica subsp. enterica serovar typhimurium. For orientation: The Ames test uses bacterial strains that need an amino acid and regain growth without it when mutated back.

The nature of series [7]: Clearance in Sprague-Dawley rat at 1 mg/kg, iv by LC/MS/MS analysis. The class given is ADME, organism-based. Conditions: in vivo. Put shortly:
(§2)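 Male Sprague-Dawley rats, 200-300 g, dosed iv (n = 2) or po (n = 3) as solutions in NMP/PG or PEG400/ETPGS vehicles. Blood was taken from a jugular vein catheter at 0.083 (iv only), 0.25, 0.5, 1, 2, 4, 6 and 8 h into EDTA tubes, and plasma was analysed by LC-MS/MS. Values are means ± SD.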

Series [8] can be described thus: Volume of distribution at steady state in Sprague-Dawley rat at 1 mg/kg, iv by LC/MS/MS analysis. The class given is ADME, organism-based. Conditions: in vivo, read-out: Vdss. In a few lines: as §2
Series [9] in a line: Half life in Sprague-Dawley rat at 1 mg/kg, iv by LC/MS/MS analysis. The class given is ADME, organism-based. Conditions: in vivo. In a few lines:
as §2

Series [10] in a line: AUC (0 to 8 hrs) in Sprague-Dawley rat at 1mg/kg, iv by LC/MS/MS analysis. Also on record: time < 8 hr, dose 1 mg/kg, route intravenous. Particulars: in vivo. The class given is ADME, organism-based. Put shortly:
as §2

Series [11] in a line: Cmax in Sprague-Dawley rat at 3 mg/kg, po by LC/MS/MS analysis. The class given is ADME, organism-based. Also on record: dose 3 mg/kg, route oral. Particulars: in vivo. Put shortly:
as §2

Series [12] can be described thus: Tmax in Sprague-Dawley rat 3 mg/kg, po by LC/MS/MS analysis. The class given is ADME, organism-based. Particulars: in vivo. Put shortly: as §2
The nature of series [13]: AUC (0 to 8 hrs) in Sprague-Dawley rat at 3 mg/kg, po by LC/MS/MS analysis. The class given is ADME, organism-based. Also on record: dose 3 mg/kg, time < 8 hr, route oral. Particulars: in vivo. Put shortly:
as §2

A short description of series [14]: Oral bioavailability in Sprague-Dawley rat at 3 mg/kg by LC/MS/MS analysis. Particulars: in vivo. The class given is ADME, organism-based. Put shortly: as §2
Series [15] has as its system Homo sapiens. The series can be described thus: Toxicity in human assessed as diarrhea at 150 mg, po as single oral dose. The class given is organism-based. Particulars: in vivo.
Series [16] concerns Homo sapiens. Briefly: Toxicity in human assessed as nausea at 150 mg, po as single oral dose. The class given is organism-based. Conditions: in vivo.
A short description of series [17]: Drug metabolism in dog hepatocytes assessed as [3H]-(2S,3S,4S,5R,6S)-3,4,5-trihydroxy-6-(3-(4-(6-(5-(4-methoxyphenyl)-1,3,4-oxadiazol-2-yl)-1H-benzo[d]imidazol-2-yl)-3,5-dimethylphenyl)-2,2-dimethylpropanoyloxy)tetrahydro-2H-pyran-2-carboxylic acid formation at 12.5 uM after 18 hrs. The class given is ADME, cell-based, Canis lupus familiaris, Hepatocyte. In a few lines: (§3)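 [3H]-labelled compound (12.5 µM) was incubated for 18 h with rat, dog, monkey or human hepatocytes, and metabolites were profiled.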

Series [18] in a line: Drug metabolism in monkey hepatocytes assessed as [3H]-(2S,3S,4S,5R,6S)-3,4,5-trihydroxy-6-(3-(4-(6-(5-(4-methoxyphenyl)-1,3,4-oxadiazol-2-yl)-1H-benzo[d]imidazol-2-yl)-3,5-dimethylphenyl)-2,2-dimethylpropanoyloxy)tetrahydro-2H-pyran-2-carboxylic acid formation at 12.5 uM after 18 hrs. The class given is ADME, cell-based, Macaca mulatta, Hepatocyte. Conditions: rhesus monkey. In a few lines:
as §3

The nature of series [19]: Drug metabolism in human hepatocytes assessed as [3H]-(2S,3S,4S,5R,6S)-3,4,5-trihydroxy-6-(3-(4-(6-(5-(4-methoxyphenyl)-1,3,4-oxadiazol-2-yl)-1H-benzo[d]imidazol-2-yl)-3,5-dimethylphenyl)-2,2-dimethylpropanoyloxy)tetrahydro-2H-pyran-2-carboxylic acid formation at 12.5 uM after 18 hrs. The class given is ADME, cell-based, Hepatocyte. Put shortly:
as §3

Series [20] is described as follows: Drug metabolism in rat hepatocytes assessed as [3H]-3-(3,5-dimethyl-4-(6-(5-phenyl-1,3,4-oxadiazol-2-yl)-1H-benzo[d]imidazol-2-yl)phenyl)-2,2-dimethylpropanoic acid formation at 12.5 uM after 18 hrs. The class given is ADME, cell-based, Hepatocyte. In a few lines: as §3
Series [21] is described as follows: Drug metabolism in dog hepatocytes assessed as [3H]-3-(3,5-dimethyl-4-(6-(5-phenyl-1,3,4-oxadiazol-2-yl)-1H-benzo[d]imidazol-2-yl)phenyl)-2,2-dimethylpropanoic acid formation at 12.5 uM after 18 hrs. The class given is ADME, cell-based, Canis lupus familiaris, Hepatocyte. In a few lines:
as §3

Series [22] in a line: Drug metabolism in monkey hepatocytes assessed as [3H]-3-(3,5-dimethyl-4-(6-(5-phenyl-1,3,4-oxadiazol-2-yl)-1H-benzo[d]imidazol-2-yl)phenyl)-2,2-dimethylpropanoic acid formation at 12.5 uM after 18 hrs. Particulars: rhesus monkey. The class given is ADME, cell-based, Macaca mulatta, Hepatocyte. In a few lines: as §3
The nature of series [23]: Drug metabolism in human hepatocytes assessed as [3H]-3-(3,5-dimethyl-4-(6-(5-phenyl-1,3,4-oxadiazol-2-yl)-1H-benzo[d]imidazol-2-yl)phenyl)-2,2-dimethylpropanoic acid formation at 12.5 uM after 18 hrs. The class given is ADME, cell-based, Hepatocyte. Put shortly:
as §3

From ChEMBL document CHEMBL4014326, “Discovery of an Orally Bioavailable Benzimidazole Diacylglycerol Acyltransferase 1 (DGAT1) Inhibitor That Suppresses Body Weight Gain in Diet-Induced Obese Dogs and Postprandial Triglycerides in Humans” (J Med Chem, 2017) come the findings set out here.

Usually IC50 stands for the concentration at which inhibition is half-maximal. As a reminder, the clearance is a measure of how efficiently the substance is removed, as volume per time. Usually half-life stands for how long it takes for the measured level to halve. In general, AUC(0-t) refers to the area under the concentration-time curve up to a stated or last time point. In general, Cmax refers to the peak of the concentration-time curve. One may read the Tmax as the time from dosing to the highest level. By bioavailability is commonly meant dose-corrected exposure relative to a reference, in per cent. `COc1ccc(-c2nnc(-c3ccc4nc(-c5c(C)cc(CC(C)(C)C(=O)O)cc5C)[nH]c4c3)o2)cc1`: the IC50 in [1] came out at 151 nM. In addition, in series [2], the Papp A→B was found to be 4.2 ×10⁻⁶ cm/s. The Papp B→A in [3] is 10 ×10⁻⁶ cm/s. The Activity entry in the series on Salmonella typhimurium [4] was “Non-Toxic”; in the series with Salmonella typhimurium [5] it was “Non-Toxic”; with Salmonella typhimurium [6], “Non-Toxic”; in the series on Homo sapiens [15] it was “Toxic”; in the series on Homo sapiens [16], “Toxic”. Moreover, the clearance in series [7] amounted to 9.5 mL/min/kg. In addition, the Vd in [8] is 0.6 L/kg. Further, the half-life in series [9] was 1.9 h. Further, the area under the curve AUC(0-t) at 8 h worked out at 3.86 µM·h in [10] and 10.4 µM·h in series [13]. The concentration in series [11] peaked (Cmax) at 3.55 µM. In [12], the time of peak concentration (Tmax) is 1.2 h. In [14], this compound came in with a bioavailability of 90%. In addition, the Drug metabolism entry in series [17], in series [18], in series [19], in series [20], in [21] and in series [22] was “Metabolite_Detected” each time. Moreover, the Drug metabolism result in series [23] is “Metabolite_Detected”.
